Data: publication PMC9588736 (Cell chemical biology, 2022)

Tests used:
HEK293T cells = test: Quantitative proteomics in HEK293T cells; type: cell-based; settings: human HEK293T cells, 10 hour treatment
KEAP1-BRD4BD2 = KEAP1-BRD4BD2 (Homo sapiens, UniProt O60885+Q14145); test: KEAP1-BRD4BD2 dimerization TR-FRET assay; type: biochemical
Method in brief: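 TR-FRET mix: 200 nM biotinylated human BRD4BD2, 200 nM Alexa Fluor 647-labelled human KEAP1 (residues 321–609, insect-cell expressed, SpyCatcher-labelled) and 2 nM Eu-streptavidin. Buffer was 50 mM Tris pH 8.0, 200 mM NaCl, 0.1% Pluronic F-68, 0.5% BSA and 1 mM TCEP; compound was titrated. After 15 min at room temperature, excitation was 337 nm and the 665/620 nm ratio was read over thirty 200-s cycles. Mean ± SD of ≥3 technical replicates; two independent experiments.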

BRD4 [1] = molecular target: T1, BRD4 (Homo sapiens, UniProt O60885); test: Immunoblot of BRD4 degradation in MM.1S cells; type: cell-based
Method in brief: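 MM.1S cells were treated with test compound for 16 h (24 h in the initial screen). For rescue, cells were pretreated 2 h with 10 μM KEAP1 inhibitor, 10 μM JQ1 or 1 μM MLN4924. Lysates in RIPA were BCA-normalised, run on 4–12% gels and blotted to PVDF with IRDye secondaries. BRD4 bands were quantified relative to β-actin. Two independent experiments.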

BRD4 [2] = molecular target: T1, BRD4; test: Immunoblot of BRD4 degradation in parental and KEAP1 knockdown OVCAR8 cells; type: cell-based
Method in brief: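 OVCAR8 cells were grown in DMEM with 10% FBS. KEAP1 knockdown lines came from shRNA lentivirus made in HEK293T, used with polybrene (10 μg/mL) and selected with puromycin (1 μg/mL); knockdown was checked by Western blot. Parental and knockdown cells were treated with test compound for 16 h, then immunoblotted. BRD4 was normalised to β-actin. Two independent experiments.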

MM.1S proteome = test: Multiplexed mass spectrometry-based proteomics in MM.1S cells; type: cell-based, human; settings: 200 nM, 6 hours
Method in brief: (§1)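 TMT-multiplexed LC-MS proteomics. Cells were treated with DMSO (biological triplicate) or test compound (MM.1S: 0.2 μM, 6 h; KPC: 1 μM, 8 h), harvested by centrifugation at 4 °C and lysed in 8 M urea/EPPS pH 8.5. 200 μg protein was reduced, alkylated and precipitated, digested with LysC 12 h at room temperature then trypsin 6 h at 37 °C, TMT-labelled, high-pH fractionated (96→24) and run on an Orbitrap Fusion Lumos.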

BRD4/3/2 = test: Immunoblot of BRD4/3/2 in MM.1S cells; type: cell-based, human; settings: indicated time points
Method in brief: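 MM.1S cells were grown in RPMI with 10% FBS at 37 °C and 5% CO2, then given DMSO or test compound for a time course. Cells were lysed in RIPA with protease and phosphatase inhibitors. BCA-equalised protein was run on 4–12% gels and transferred to PVDF. Primary antibodies ran overnight at 4 °C and IRDye secondaries 1 h at room temperature. BRD4/3/2 bands were normalised to β-actin by densitometry. Two independent experiments.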

KPC cells = test: Quantitative proteomics in KPC cells; type: cell-based, mouse; settings: 1 μM, 8 hours
Method in brief: as §1

FAK [3] = molecular target: FAK (Mus musculus, UniProt P34152); test: Immunoblot of FAK degradation in KPC cells; type: cell-based
Chain of FAK (Mus musculus, UniProt P34152) (P34152 whole entry): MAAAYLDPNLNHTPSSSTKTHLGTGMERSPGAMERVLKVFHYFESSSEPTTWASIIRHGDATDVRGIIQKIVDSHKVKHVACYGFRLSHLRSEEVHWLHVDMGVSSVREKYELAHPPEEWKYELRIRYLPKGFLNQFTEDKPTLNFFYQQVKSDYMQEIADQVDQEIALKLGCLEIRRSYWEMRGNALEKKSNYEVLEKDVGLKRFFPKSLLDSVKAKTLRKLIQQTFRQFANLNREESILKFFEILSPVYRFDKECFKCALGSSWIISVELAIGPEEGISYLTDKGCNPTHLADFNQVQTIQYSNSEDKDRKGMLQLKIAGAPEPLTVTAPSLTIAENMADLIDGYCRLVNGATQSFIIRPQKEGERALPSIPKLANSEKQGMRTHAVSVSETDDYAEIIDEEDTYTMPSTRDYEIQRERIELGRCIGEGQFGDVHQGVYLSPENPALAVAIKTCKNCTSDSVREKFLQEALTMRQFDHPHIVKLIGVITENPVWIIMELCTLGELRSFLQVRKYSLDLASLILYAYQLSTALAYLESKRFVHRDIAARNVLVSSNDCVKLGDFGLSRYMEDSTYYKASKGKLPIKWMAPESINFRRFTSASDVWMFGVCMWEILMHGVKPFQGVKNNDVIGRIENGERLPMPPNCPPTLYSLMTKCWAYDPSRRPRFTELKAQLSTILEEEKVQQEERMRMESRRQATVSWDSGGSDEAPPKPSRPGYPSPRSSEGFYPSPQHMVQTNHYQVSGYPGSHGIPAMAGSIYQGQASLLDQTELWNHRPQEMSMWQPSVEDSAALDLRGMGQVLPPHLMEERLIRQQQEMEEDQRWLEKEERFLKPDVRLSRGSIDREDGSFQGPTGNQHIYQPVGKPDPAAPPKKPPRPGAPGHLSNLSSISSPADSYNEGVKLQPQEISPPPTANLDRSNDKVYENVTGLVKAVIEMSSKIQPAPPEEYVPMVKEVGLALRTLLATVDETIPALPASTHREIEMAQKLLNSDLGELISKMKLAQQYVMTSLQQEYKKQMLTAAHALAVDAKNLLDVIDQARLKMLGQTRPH
Method in brief: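 Murine pancreatic KPC cells (RPMI, 10% FBS) were exposed to 500 nM or 1 μM test compound over a time course. RIPA lysates were immunoblotted, with FAK band intensity normalised to β-actin in ImageJ. Blots are representative of two independent experiments.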

FAK [4] = molecular target: FAK (Homo sapiens, UniProt Q05397); test: Immunoblot of FAK degradation in PATU-8988T cells; type: cell-based; settings: 0.1–5 μM, 24 h
Chain of FAK (Homo sapiens, UniProt Q05397) (Q05397 whole entry): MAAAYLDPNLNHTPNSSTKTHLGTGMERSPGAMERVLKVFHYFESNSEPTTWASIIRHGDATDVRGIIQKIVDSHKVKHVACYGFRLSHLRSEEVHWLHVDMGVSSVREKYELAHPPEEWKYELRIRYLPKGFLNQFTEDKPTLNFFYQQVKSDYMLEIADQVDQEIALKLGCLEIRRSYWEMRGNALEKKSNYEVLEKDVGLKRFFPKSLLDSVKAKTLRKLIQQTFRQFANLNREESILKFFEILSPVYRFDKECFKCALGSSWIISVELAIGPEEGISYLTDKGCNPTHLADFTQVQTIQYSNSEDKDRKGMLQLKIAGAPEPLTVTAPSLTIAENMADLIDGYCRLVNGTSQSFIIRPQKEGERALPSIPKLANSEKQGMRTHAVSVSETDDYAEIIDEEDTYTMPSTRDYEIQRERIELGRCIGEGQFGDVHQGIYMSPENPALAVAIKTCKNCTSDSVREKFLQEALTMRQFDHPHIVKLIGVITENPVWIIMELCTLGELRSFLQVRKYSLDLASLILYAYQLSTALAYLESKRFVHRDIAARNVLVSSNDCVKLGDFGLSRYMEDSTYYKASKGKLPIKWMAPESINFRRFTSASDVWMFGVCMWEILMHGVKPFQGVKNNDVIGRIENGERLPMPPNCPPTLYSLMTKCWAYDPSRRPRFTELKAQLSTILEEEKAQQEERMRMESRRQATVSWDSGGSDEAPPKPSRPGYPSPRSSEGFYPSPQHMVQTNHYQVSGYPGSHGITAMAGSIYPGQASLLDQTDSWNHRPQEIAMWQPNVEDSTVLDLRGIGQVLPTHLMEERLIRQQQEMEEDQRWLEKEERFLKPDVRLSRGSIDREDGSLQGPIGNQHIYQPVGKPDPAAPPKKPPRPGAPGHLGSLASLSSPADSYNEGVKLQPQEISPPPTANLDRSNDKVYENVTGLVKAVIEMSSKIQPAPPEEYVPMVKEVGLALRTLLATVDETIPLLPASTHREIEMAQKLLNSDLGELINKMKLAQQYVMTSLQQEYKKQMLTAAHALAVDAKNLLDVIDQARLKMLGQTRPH
Method in brief: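 Human PATU-8988T pancreatic cells (DMEM, 10% FBS) were treated 24 h with test compound at 0.1–5 μM. FAK was assessed by immunoblot of RIPA lysates and normalised to β-actin. Two independent experiments.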

Chain of KEAP1-BRD4BD2 (Q14145 321-609 limits assumed, other chains not shown): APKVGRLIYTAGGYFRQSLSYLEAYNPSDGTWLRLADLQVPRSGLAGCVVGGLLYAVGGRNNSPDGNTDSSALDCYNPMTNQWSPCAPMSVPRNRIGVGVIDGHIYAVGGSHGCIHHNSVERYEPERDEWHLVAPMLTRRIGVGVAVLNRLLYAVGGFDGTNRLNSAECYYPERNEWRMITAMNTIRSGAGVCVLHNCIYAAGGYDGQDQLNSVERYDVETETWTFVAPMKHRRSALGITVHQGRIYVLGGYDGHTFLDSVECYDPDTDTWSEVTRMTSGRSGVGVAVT

Cc1ccc(C(CC(=O)O)c2cc(OCC(=O)NCCOCCOCCN3CCN(c4ccc(Nc5ncc(Cl)c(Nc6ccccc6S(=O)(=O)C(C)C)n5)cc4)CC3)c3c(c2)nnn3C)cc1CN1CC(C)Oc2ccccc2S1(=O)=O (centres unmarked) [DGY-03–188, 3-(7-(2-((2-(2-(2-(4-(4-((5-chloro-4-((2-(isopropylsulfonyl)phenyl)amino)pyrimidin-2-yl)amino)phenyl)piperazin-1-yl)ethoxy)ethoxy)ethyl)amino)-2-oxoethoxy)-1-methyl-1H-benzo[d][1,2,3]triazol-5-yl)-3-(4-methyl-3-((4-methyl-1,1-dioxido-3,4-dihydro-2H-benzo[b][1,4,5]oxathiazepin-2-yl)methyl)phenyl)propanoic acid] was tested, and the “degradation across the whole proteome” value (HEK293T cells) was “did not induce any degradation across the whole proteome”.

In the case of COc1cc([C@@H](CC(=O)O)c2ccc(C)c(CN3C[C@@H](C)Oc4cc(CCCCCCNC(=O)C[C@@H]5N=C(c6ccc(Cl)cc6)c6c(sc(C)c6C)-n6c(C)nnc65)ccc4S3(=O)=O)c2)cc2nnn(C)c12 [DGY-06–177-pk2, (S)-3-(3-(((R)-7-(6-(2-((S)-4-(4-chlorophenyl)-2,3,9-trimethyl-6H-thieno[3,2-f][1,2,4]triazolo[4,3-a][1,4]diazepin-6-yl)acetamido)hexyl)-4-methyl-1,1-dioxido-3,4-dihydro-2H-benzo[b][1,4,5]oxathiazepin-2-yl)methyl)-4-methylphenyl)-3-(7-methoxy-1-methyl-1H-benzo[d][1,2,3]triazol-5-yl)propanoic acid], the “concentration at which KEAP1-BRD4BD2 dimerization is promoted” value (KEAP1-BRD4BD2) is reported as “approximately 100 nM”, the “BRD4 degradation, enantiomers compared” value (BRD4 [1]; MM1.S cells, 24-hour treatment at 1 μM) is reported as “induced stronger degradation of BRD4” and the “BRD4 degradation after pre-treatment with MLN4924” value (BRD4 [1]; MM.1S cells, 1 μM MLN4924 2 h prior, then 16 hrs) is reported as “BRD4 degradation was blocked”. The “BRD4 degradation after pre-treatment with excess (+)-JQ1 or KI-696” value (BRD4 [1]; MM.1S cells, 10 μM JQ1 or 10 μM KEAP1 inhibitor 2 h prior, then 16 hrs) was “abolished”, the “effect on BRD4 abundance” value (BRD4 [2]; KEAP1 knockdown (KEAP1^KD) OVCAR8 cells, 16 h) was “no effect on BRD4 abundance” and the BRD4 degradation (BRD4 [2]; OVCAR8 cells, 1 μM) was “induces degradation of BRD4”. The “concentration of maximal BRD4 degradation” value (BRD4 [2]; parental OVCAR8 cells, 16 hours) was 1 µM, the “selectivity of degradation across the proteome” value (MM.1S proteome) was “BRD4 as the only significantly downregulated protein” and the “degradation of BRD4 versus BRD2 and BRD3 by immunoblotting” value (BRD4/3/2) was “preferentially induces BRD4 degradation while largely sparing BRD2&3”.

COc1cc([C@@H](CC(=O)O)c2ccc(C)c(CN3C[C@@H](C)Oc4cc(CCCN5CCN(c6ccc(Nc7ncc(Cl)c(Nc8ccccc8S(=O)(=O)C(C)C)n7)cc6)CC5)ccc4S3(=O)=O)c2)cc2nnn(C)c12 [NJH-04–098, (S)-3-(3-(((R)-7-(3-(4-(4-((5-chloro-4-((2-(isopropylsulfonyl)phenyl)amino)pyrimidin-2-yl)amino)phenyl)piperazin-1-yl)propyl)-4-methyl-1,1-dioxido-3,4-dihydro-2H-benzo[b][1,4,5]oxathiazepin-2-yl)methyl)-4-methylphenyl)-3-(7-methoxy-1-methyl-1H-benzo[d][1,2,3]triazol-5-yl)propanoic acid] was tested, and the “proteins downregulated across the proteome” value (KPC cells) was “only FAK (PTK2) was significantly downregulated across the proteome”, the “time of maximal FAK degradation” value (FAK [3]; 500 nM) was 24 h and the “time of maximal FAK degradation” value (FAK [3]; 1 μM) was 8 h. The FAK degradation (FAK [4]) was “did not observe degradation of FAK”.
